# Results as given in ChEMBL document CHEMBL2150901, “Synthesis and biological activity of tricyclic cycloalkylimidazo-, pyrimido- and diazepinopurinediones” (Eur J Med Chem, 2011).
# Active and inactive are the calls of the source. The calls are words filed in the database; no cut-off is given here.
# Legend:
# Mus musculus [1] = test: Anticonvulsant activity in F1 albino mouse assessed as protection against subcutaneous pentylenetetrazole-induced seizures at 300 mg/kg, ip after 4 hrs; format: functional, organism-based; parameters: dose 300 mg/kg
# Method in brief: (§1)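 Male albino F-1 mice (18–25 g), groups of 1–5 (rotorod 2–8). Compound given ip as a suspension in 0.5% methylcellulose at 30, 100 and 300 mg/kg. Seizures by maximal electroshock or subcutaneous pentylenetetrazole; neurotoxicity by rotorod. Read at 0.5 and 4 h, with some at 0.25, 1 and 2 h. Value is the minimum active dose, with protected (or toxic)/tested animals.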
# Mus musculus [2] = test: Anticonvulsant activity in F1 albino mouse assessed as protection against maximal electroshock-induced seizures at 300 mg/kg, ip after 0.5 hrs; format: functional, organism-based; parameters: dose 300 mg/kg; method in brief: as §1
# Adenosine receptor A2a [3] = molecular target: Adenosine receptor A2a (Homo sapiens, UniProt P29274); test: Displacement of [3H]MSX-2 from human recombinant adenosine A2A receptor expressed in CHO cells; format: cell-based
# Adenosine receptor A2a (Homo sapiens, UniProt P29274), sequence (P29274 whole entry): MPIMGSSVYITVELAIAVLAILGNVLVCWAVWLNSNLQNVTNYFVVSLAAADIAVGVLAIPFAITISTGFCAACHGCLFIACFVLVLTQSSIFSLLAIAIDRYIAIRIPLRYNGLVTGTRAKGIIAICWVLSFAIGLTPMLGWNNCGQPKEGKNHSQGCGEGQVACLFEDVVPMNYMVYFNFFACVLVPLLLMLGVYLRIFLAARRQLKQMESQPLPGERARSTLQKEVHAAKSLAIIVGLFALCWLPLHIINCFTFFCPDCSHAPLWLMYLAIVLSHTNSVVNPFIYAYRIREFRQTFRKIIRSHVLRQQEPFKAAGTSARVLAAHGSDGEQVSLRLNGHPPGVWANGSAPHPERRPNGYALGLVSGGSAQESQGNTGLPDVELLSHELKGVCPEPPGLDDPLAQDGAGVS
# [4] = molecular target: T1, Adenosine receptor A1 (Rattus norvegicus) (UniProt P25099); test: Displacement of [3H]CCPA from adenosine A1 receptor in rat brain cortical membrane at 25 uM; format: cell membranes
# T1 sequence (whole entry): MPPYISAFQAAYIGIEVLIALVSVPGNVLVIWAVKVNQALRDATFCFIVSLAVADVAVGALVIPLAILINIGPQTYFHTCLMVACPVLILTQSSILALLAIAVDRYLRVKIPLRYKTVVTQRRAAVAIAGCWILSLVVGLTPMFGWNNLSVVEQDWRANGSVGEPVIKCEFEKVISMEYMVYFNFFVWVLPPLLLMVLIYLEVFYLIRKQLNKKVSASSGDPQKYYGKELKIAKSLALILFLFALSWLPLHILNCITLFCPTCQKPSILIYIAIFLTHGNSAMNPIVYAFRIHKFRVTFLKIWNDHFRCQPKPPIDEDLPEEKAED
# Mus musculus [5] = test: Neurotoxicity in F1 albino mouse assessed as minimal motor impairment at 300 mg/kg, ip after 0.5 hrs by rotorod test; format: toxicity, organism-based; parameters: dose 300 mg/kg, route intraperitoneal; conditions: in vivo; method in brief: as §1
# [6] = molecular target: T2, Adenosine receptor A3 (Homo sapiens) (UniProt P0DMS8); test: Displacement of [3H]PSB-11 from human recombinant adenosine A3 receptor expressed in CHO cells at 10 uM; format: cell-based
# T2 sequence (whole entry): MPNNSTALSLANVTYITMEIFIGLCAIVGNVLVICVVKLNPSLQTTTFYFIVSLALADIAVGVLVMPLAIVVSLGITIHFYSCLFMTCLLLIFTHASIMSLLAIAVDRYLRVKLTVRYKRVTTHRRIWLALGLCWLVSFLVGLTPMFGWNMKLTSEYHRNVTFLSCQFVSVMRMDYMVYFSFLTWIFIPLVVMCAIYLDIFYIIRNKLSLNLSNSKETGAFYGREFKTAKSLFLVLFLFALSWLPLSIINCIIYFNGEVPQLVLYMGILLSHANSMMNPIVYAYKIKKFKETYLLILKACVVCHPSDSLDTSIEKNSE
# Method in brief: (§2)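 CHO cell membranes expressing the human receptor. Radioligands: A1 [3H]CCPA; A2B [3H]ZM241385 or [3H]PSB-603; A3 [3H]PSB-11. […] Potent compounds run at 6–7 concentrations spanning 3 orders of magnitude; Ki ± SEM.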
# Mus musculus [7] = test: Anticonvulsant activity in F1 albino mouse assessed as protection against maximal electroshock-induced seizures at 300 mg/kg, ip after 1 hr; format: functional, organism-based; parameters: dose 300 mg/kg; method in brief: as §1
# Adenosine receptor A1 [8] = molecular target: T3, Adenosine receptor A1 (Rattus norvegicus, UniProt P25099); test: Displacement of [3H]CCPA from adenosine A1 receptor in rat brain cortical membrane; format: cell membranes
# T3 sequence (P25099 whole entry): T1 sequence (whole entry)
# [9] = molecular target: T4, Adenosine receptor A2b (Homo sapiens) (UniProt P29275); test: Displacement of [3H]PSB-603 from human recombinant adenosine A2B receptor expressed in CHO cells at 10 uM; format: cell-based; method in brief: as §2
# T4 sequence (whole entry): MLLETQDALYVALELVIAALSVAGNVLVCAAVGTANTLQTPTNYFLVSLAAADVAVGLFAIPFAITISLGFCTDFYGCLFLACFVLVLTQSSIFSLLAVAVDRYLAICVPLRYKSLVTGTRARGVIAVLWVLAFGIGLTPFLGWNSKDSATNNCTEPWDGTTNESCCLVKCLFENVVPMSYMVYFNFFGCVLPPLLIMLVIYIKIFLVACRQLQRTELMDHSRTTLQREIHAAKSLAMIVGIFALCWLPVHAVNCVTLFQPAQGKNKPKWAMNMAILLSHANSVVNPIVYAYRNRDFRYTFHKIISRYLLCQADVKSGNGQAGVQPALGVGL
# Adenosine receptor A2a [10] = molecular target: Adenosine receptor A2a (Rattus norvegicus, UniProt P30543); test: Displacement of [3H]MSX-2 from adenosine A2A receptor in rat brain striatal membrane; format: cell membranes
# Adenosine receptor A2a (Rattus norvegicus, UniProt P30543), sequence (P30543 whole entry): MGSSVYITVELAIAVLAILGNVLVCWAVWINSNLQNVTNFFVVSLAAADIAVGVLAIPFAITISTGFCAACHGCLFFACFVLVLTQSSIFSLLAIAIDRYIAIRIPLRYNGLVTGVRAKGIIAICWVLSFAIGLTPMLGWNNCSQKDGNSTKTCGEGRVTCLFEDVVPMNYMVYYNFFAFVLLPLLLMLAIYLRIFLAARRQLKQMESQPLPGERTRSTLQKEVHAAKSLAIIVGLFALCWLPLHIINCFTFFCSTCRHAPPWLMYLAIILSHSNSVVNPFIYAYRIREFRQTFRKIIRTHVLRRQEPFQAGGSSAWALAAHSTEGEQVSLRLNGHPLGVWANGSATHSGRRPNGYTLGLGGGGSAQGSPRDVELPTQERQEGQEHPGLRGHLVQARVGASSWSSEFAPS
# Mus musculus [11] = test: Anticonvulsant activity in F1 albino mouse assessed as protection against maximal electroshock-induced seizures at 300 mg/kg, ip after 0.25 hrs; format: functional, organism-based; parameters: dose 300 mg/kg; method in brief: as §1
# Mus musculus [12] = test: Neurotoxicity in F1 albino mouse assessed as minimal motor impairment at 300 mg/kg, ip after 0.25 hrs by rotorod test; format: toxicity, organism-based; parameters: dose 300 mg/kg, route intraperitoneal; conditions: in vivo; method in brief: as §1
# Adenosine receptor A3 = molecular target: T5, Adenosine receptor A3 (Homo sapiens, UniProt P0DMS8); test: Displacement of [3H]PSB-11 from human recombinant adenosine A3 receptor expressed in CHO cells; format: cell-based
# T5 sequence (P0DMS8 whole entry): T2 sequence (whole entry)
# Rattus norvegicus = species: Rattus norvegicus; test: Selectivity ratio of Ki for adenosine A1 receptor in rat brain cortical membrane to Ki for adenosine A2A receptor in rat brain striatal membrane; format: cell membranes
# Method in brief: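 Ki ratios from radioligand competition binding. Rat A1 used brain cortical membranes and rat A2A used brain striatal membranes. Human A1 and A2A used membranes of CHO cells expressing the receptors. A1 radioligand [³H]CCPA; A2A radioligand [³H]MSX-2. Potent compounds were tested at 6–7 concentrations spanning 3 orders of magnitude.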
# Mus musculus [13] = test: Neurotoxicity in F1 albino mouse assessed as minimal motor impairment at 300 mg/kg, ip after 4 hrs by rotorod test; format: toxicity, organism-based; parameters: dose 300 mg/kg, route intraperitoneal; conditions: in vivo; method in brief: as §1
# Adenosine receptor A1 [14] = molecular target: T6, Adenosine receptor A1 (Homo sapiens, UniProt P30542); test: Displacement of [3H]CCPA from human recombinant adenosine A1 receptor expressed in CHO cells; format: cell-based
# T6 sequence (P30542 whole entry): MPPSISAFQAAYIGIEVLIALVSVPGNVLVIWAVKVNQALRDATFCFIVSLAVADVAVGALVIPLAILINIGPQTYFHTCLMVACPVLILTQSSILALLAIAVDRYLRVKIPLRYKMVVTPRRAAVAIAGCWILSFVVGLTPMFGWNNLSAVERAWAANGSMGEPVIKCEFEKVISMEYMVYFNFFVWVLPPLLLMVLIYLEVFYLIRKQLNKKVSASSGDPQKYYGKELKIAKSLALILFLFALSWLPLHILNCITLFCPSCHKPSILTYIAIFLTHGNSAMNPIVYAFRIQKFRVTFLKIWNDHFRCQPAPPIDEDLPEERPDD
# Mus musculus [15] = test: Anticonvulsant activity in F1 albino mouse assessed as protection against maximal electroshock-induced seizures at 300 mg/kg, ip after 4 hrs; format: functional, organism-based; parameters: dose 300 mg/kg; method in brief: as §1
# Mus musculus [16] = test: Anticonvulsant activity in F1 albino mouse assessed as protection against subcutaneous pentylenetetrazole-induced seizures at 300 mg/kg, ip after 0.25 hrs; format: functional, organism-based; parameters: dose 300 mg/kg; method in brief: as §1
# Adenosine receptor A2b = molecular target: T7, Adenosine receptor A2b (Homo sapiens, UniProt P29275); test: Displacement of [3H]PSB-603 from human recombinant adenosine A2B receptor expressed in CHO cells; format: cell-based; method in brief: as §2
# T7 sequence (P29275 whole entry): T4 sequence (whole entry)
# Mus musculus [17] = test: Anticonvulsant activity in F1 albino mouse assessed as protection against subcutaneous pentylenetetrazole-induced seizures at 300 mg/kg, ip after 0.5 hrs; format: functional, organism-based; parameters: dose 300 mg/kg; method in brief: as §1
# [18] = molecular target: T8, Adenosine receptor A1 (Homo sapiens) (UniProt P30542); test: Displacement of [3H]CCPA from human recombinant adenosine A1 receptor expressed in CHO cells at 10 uM; format: cell-based; method in brief: as §2
# T8 sequence (whole entry): T6 sequence (P30542 whole entry)
# Mus musculus [19] = test: Anticonvulsant activity in F1 albino mouse assessed as protection against subcutaneous pentylenetetrazole-induced seizures at 300 mg/kg, ip after 1 hr; format: functional, organism-based; parameters: dose 300 mg/kg; method in brief: as §1
# Mus musculus [20] = test: Neurotoxicity in F1 albino mouse assessed as minimal motor impairment at 300 mg/kg, ip after 1 hr by rotorod test; format: toxicity, organism-based; parameters: dose 300 mg/kg, route intraperitoneal; conditions: in vivo; method in brief: as §1
# Mus musculus [21] = test: Neurotoxicity in F1 albino mouse assessed as minimal motor impairment at 100 mg/kg, ip after 0.5 hrs by rotorod test; format: toxicity, organism-based; parameters: dose 100 mg/kg, route intraperitoneal; conditions: in vivo; method in brief: as §1
Compound,Activity (Mus musculus [1]),Activity (Mus musculus [2]),inhibition [4],Activity (Mus musculus [7]),Ki (Adenosine receptor A1 [8]),Ki (Adenosine receptor A2a [10]),Activity (Mus musculus [11]),Activity (Mus musculus [12]),Ratio Ki (Rattus norvegicus),Activity (Mus musculus [13]),Activity (Mus musculus [15]),Activity (Mus musculus [16]),Activity (Mus musculus [17]),Activity (Mus musculus [19]),Activity (Mus musculus [20]),further results
Cn1c(=O)c2c(nc3n2CCCN3C2CCCCCC2)n(C)c1=O,inactive,inactive,4%,inactive,> 10 µM,2.67 µM,inactive,Non-toxic,4,Non-toxic,inactive,inactive,inactive,inactive,Non-toxic,Ki (Adenosine receptor A2a [3]): 1.16 µM; Activity (Mus musculus [5]): Non-toxic; inhibition [6]: 6%; inhibition [9]: 0%; Ki (Adenosine receptor A3): > 10 µM; Ki (Adenosine receptor A1 [14]): > 10 µM; Ki (Adenosine receptor A2b): > 10 µM; inhibition [18]: 41%
Cn1c(=O)c2c(nc3n2CCCCN3C2CCC(O)CC2)n(C)c1=O (mixture of isomers),inactive,inactive,44%,inactive,≥ 25 µM,3.81 µM,inactive,Non-toxic,7,Non-toxic,inactive,inactive,Active,inactive,Non-toxic,Activity (Mus musculus [21]): Non-toxic
